The RNAGym collection of RNA variant scans (doi:10.1126/science.aae0568)
Variants at the floor of the assay were thinned out.

B1: tRNA (parent)
chain: GUUCCGUUGGCGUAAUGGUAACGCGUCUCCCUCCUAAGGAGAAGACUGCGGGUUCGAGUCCCGUACGGAACG

Variants of: B1
Assay: yeast fitness relative to wild type (ratio to wild type); higher = fitter; tRNA-Arg(CCU), competitive growth, 37 C, YPD
Method in brief: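 The tRNA-Arg(CCU) gene variants were made by chemical synthesis with a 3% per-site mutation rate at 69 sites and inserted at the native genomic locus of Saccharomyces cerevisiae. After pooling, the strains were competed in YPD at 37°C for 24 hours in six parallel replicates. Gene amplicons from the start population and each end population were read by 100-nucleotide paired-end sequencing, and Darwinian fitness relative to wild type was taken from genotype frequency changes. Genotypes needed ≥ 100 starting reads, and estimates < 0.5 were set to 0.5.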

Row | Variant | yeast fitness
1 | A15G C27U G58C | 0.717
2 | A15C G17A U28A | 0.675
3 | A15G C29G C33G | ≤ 0.5
4 | A15G G17A A40C | ≤ 0.5
5 | A15G G25C G48A | 0.637
6 | A15C C46U C60U A65C | ≤ 0.5
7 | A15G C55G G56U G68C | ≤ 0.5
8 | A15G A20U C34A | ≤ 0.5
9 | A15G G44A G50C C60U A70G | ≤ 0.5
10 | A15G G39C C46U | 0.689
11 | A15C C31U G38A G56C A70U | 0.581
12 | A15C G25C C29U U35C A43U A70U | ≤ 0.5
13 | A15G G23C G38C C49U | ≤ 0.5
14 | A15G G18A G48C C61A | ≤ 0.5
15 | A15G A43G | 0.975
16 | A15G A36G A70C | 0.674
17 | A15G C24G C29U C34G U35C U54G G67C | ≤ 0.5
18 | A15C C31G C55A C66U | ≤ 0.5
19 | A15C G17A G38C | ≤ 0.5
20 | A15G C60G C62U | ≤ 0.5
21 | A15G G44U A57U G58A C66G | ≤ 0.5
22 | A15C G48A A57G | 0.536
23 | A15C G25A C27A C33U C34A C61U | ≤ 0.5
24 | A15C U16C | 0.678

Row | Variant | yeast fitness
25 | A15C U16A | 0.628
26 | A15C G38A A45G G52A C61G | 0.539
27 | A15G C27A A36G A43G A65G | 0.571
28 | A15G G23C G38C G52C G58A | 0.507
29 | A15G G23C G38C G52C C66A | ≤ 0.5
30 | A15C G17A A36G G38C U59C | ≤ 0.5
31 | A15G G50C C60U | ≤ 0.5
32 | A15C U19C C62A | 0.536
33 | A15C C60U C66A | ≤ 0.5
34 | A15C G17A G18A A36C C55U | ≤ 0.5
35 | A15C G17A A42U | ≤ 0.5
36 | A15G G56A | 0.971
37 | A15G G23C C30A A42C G51C C61A G67A | ≤ 0.5
38 | A15G A37G C55A | ≤ 0.5
39 | A15G C60U C62U | 0.64
40 | A15G A21G C34G A45G A65C | 0.67
41 | A15G G51A A70U | 0.533
42 | A15C G17C C31A G44C | ≤ 0.5
43 | A15G A20U A57U C60U | ≤ 0.5
44 | A15G C62U A69C | 0.829
45 | A15C U28A | 0.622
46 | A15G A57C C62A | ≤ 0.5
47 | A15G A21C G39C A45G U53C | ≤ 0.5
48 | A15G G23C A43G | 0.54

Row | Variant | yeast fitness
49 | A15C U19C A37C G51A G67C | ≤ 0.5
50 | A15G A36U C55U A65U | ≤ 0.5
51 | A15C C62U | 0.755
52 | A15C C62A | 0.665
53 | A15G C49G C66G G67C | ≤ 0.5
54 | A15C U19A C30U A37C G41A | ≤ 0.5
55 | A15G G52A G67U | ≤ 0.5
56 | A15C C33U U47G C49U G52C | ≤ 0.5
57 | A15G C34G A37U C49G | ≤ 0.5
58 | A15G A57G C62G C66U | ≤ 0.5
59 | A15G G25A C27A G50A | 0.592
60 | A15G C29G A37U | ≤ 0.5
61 | A15C G25C C29U U35C A43U A57C G58A | ≤ 0.5
62 | A15G C24G C29U | ≤ 0.5
63 | A15C U19A G48A C62G U64C | ≤ 0.5
64 | A15G G50A | 0.929
65 | A15G C24U C34U C61U | ≤ 0.5
66 | A15C C31G G58A U59A A65U | ≤ 0.5
67 | A15G A40G | 0.758
68 | A15G G38A A40C G50A U54A | ≤ 0.5
69 | A15G C29U C34A A42U | ≤ 0.5
70 | A15C U64A | 0.74
71 | A15C U64C | 0.956
72 | A15G C30A A65C | 0.609

Row | Variant | yeast fitness
73 | A15G | 0.987
74 | A15C U19A C24G C34G C46U C61A A70U | 0.639
75 | A15G C27A C60G | ≤ 0.5
76 | A15G A45U G48A | 0.636
77 | A15G C24U C29U C30G U35G | 0.737
78 | A15G A21C C24G A40U | ≤ 0.5
79 | A15C U16C G17C C49G | ≤ 0.5
80 | A15C G17A C22U G23C G51A A69C | 0.567
81 | A15G U19C | 0.985
82 | A15G C22G U35C A43U | 0.556
83 | A15G A20G C49A C62U G63A | ≤ 0.5
84 | A15C G39A C46U | 0.55
85 | A15C U19C A65C | 0.628
86 | A15G C34G | 0.636
87 | A15G A20U C33A A36C A42U | ≤ 0.5
88 | A15G C60U | 0.786
89 | A15G A21U A37C G39C A57U C62U | ≤ 0.5
90 | A15G C30A C62A | ≤ 0.5
91 | A15C U19A A21G C22G C30U C55G | ≤ 0.5
92 | A15G C30G A43U C62A | 0.611
93 | A15G C27U U28C | 0.731
94 | A15G C24G A37G C49A | ≤ 0.5
95 | A15G U16A A20G A42G | 0.577
96 | A15G A20G G48A | 0.738

Row | Variant | yeast fitness
97 | A15G G17A A21C | ≤ 0.5
98 | A15G A21U G63A | 0.627
99 | A15C U16A G50A | ≤ 0.5
100 | A15C G52C U64A | ≤ 0.5
101 | A15G C49U C60G | ≤ 0.5
102 | A15C G25A | 1.02
103 | A15G A20G A21C C31U | ≤ 0.5
104 | A15C U16C A43C | ≤ 0.5
105 | A15C U16C A36U A65C | ≤ 0.5
106 | A15G C66U | 0.887
107 | A15G C66A | 0.657
108 | A15G G17A C33U G39C C55A G67C | 0.66
109 | A15G G44C A65C | ≤ 0.5
110 | A15C G17A G18A A36C C55U C66A | 0.529
111 | A15G C49U A69U | 0.8
112 | A15G A65C | 0.867
113 | A15C C46A | 0.86
114 | A15C C46U | 0.939
115 | A15G U19A A69U | 0.729
116 | A15C C55U A65G | ≤ 0.5
117 | A15C U16C A37C G50A U53A C61U | 0.58
118 | A15C U19C C31G G56C C66U | ≤ 0.5
119 | A15G A37C G50C | 0.601
120 | A15G A36C U47A G48C U54G A65C | ≤ 0.5

Row | Variant | yeast fitness
121 | A15G G50A U54A A57C | 0.583
122 | A15G G17A C30A | 0.529
123 | A15G C24U C29U C30G U35G A43U | ≤ 0.5
124 | A15C C33U U47G C49U G52C G68A | ≤ 0.5
125 | A15G A21C C34U C61U | ≤ 0.5
126 | A15G C33G | 0.732
127 | A15C C33G A42C A45C | ≤ 0.5
128 | A15C G17C C31A G44C A70G | ≤ 0.5
129 | A15G G25C | 0.987
130 | A15G G25A | 0.87
131 | A15G G39C | 0.736
132 | A15G C49G C62G | ≤ 0.5
133 | A15G A21G C29G A42G C55A | ≤ 0.5
134 | A15G G48C G51A A65C | ≤ 0.5
135 | A15G A21G A42C C46A | ≤ 0.5
136 | A15C C60A A70U | 0.555
137 | A15C U35A G50C A65C | 0.603
138 | A15G U16A A45U | 0.642
139 | A15C G17A A57G A65G | ≤ 0.5
140 | A15C U16C C34G C46A C61U C66G | ≤ 0.5
141 | A15G A21G | 1.02
142 | A15C G41A G48C | 0.568
143 | A15G G17C C61A | ≤ 0.5
144 | A15G A21G G52C C62A | 0.616

Row | Variant | yeast fitness
145 | A15C G58A C61G C62G | ≤ 0.5
146 | A15G G25A U28C U35A G38A C46G C62U | 0.527
147 | A15G G23A G48A | 0.675
148 | A15G A37C G48C | ≤ 0.5
149 | A15G C24G G52A C66G G67A | ≤ 0.5
150 | A15C G38C C49G G68C | ≤ 0.5
151 | A15C G17A C22U G23C G51A A70U | 0.596
152 | A15G G23C A37U A65U | ≤ 0.5
153 | A15G C33U A45U C62A | ≤ 0.5
154 | A15C C33A | 0.578
155 | A15G C34U G41C C49U | ≤ 0.5
156 | A15G C34U A40U U54C | ≤ 0.5
157 | A15C G17C G50A A69U | ≤ 0.5
158 | A15G G23C C30A A42C G44A G51C | ≤ 0.5
159 | A15G A21C A65U | 0.641
160 | A15G A21C U32C U64A | ≤ 0.5
161 | A15G A36G | 0.867
162 | A15G A36U | 0.679
163 | A15G C29A A36G G39A | ≤ 0.5
164 | A15G C24G U26A G52A G67A G68C | 0.561
165 | A15G C22G A36U A40G U59A | ≤ 0.5
166 | A15C G17C A36C G38C G48A | ≤ 0.5
167 | A15C G39A A65G A70U | ≤ 0.5
